# Assay results of several laboratories.
# Protocols differ between the studies behind these lines.
# Target: Cytochrome P450 3A4 (CYP3A4, Homo sapiens, UniProt P08684)
Structure (SMILES),test,system,setting,measurement,result
COc1cc2c(c(OC)c1OC)-c1c(cc3c(c1OC)OCO3)[C@H](OC(=O)c1ccccc1)[C@@](C)(O)[C@@H](C)C2,"enzyme activity, inhibitor",,"15 min, pH 7.4",IC50,25 µM
NCCCCCC(=O)NCc1cccnc1,thermal stability,,,ΔTm,-0.2 °C
CCN(Cc1cnc2nc(N)nc(N)c2n1)c1ccc(C(=O)N2CCC(C(=O)OC)CC2)cc1,"enzyme activity, inhibitor, luciferase",,10 µM,inhibition,-13.9%
C=CC(=O)Nc1cc(Nc2nccc(Nc3cc(Cl)c(F)cc3C(C)(C)O)n2)c(OC)cc1N1CC[C@@H](N(C)C)C1,"enzyme activity, inhibitor","human, liver microsomes",10 µM,inhibition,24.3%
CC1(C)CCC2(CC1)N[C@@H](C(=O)N[C@@H]1CC[C@@H](C(N)=O)OC1)[C@H](c1ccnc(Cl)c1F)[C@]21C(=O)Nc2cc(Cl)ccc21,"enzyme activity, inhibitor","human, liver microsomes","with preincubation, midazolam probe",kinact,0.00103 s⁻¹
CC(=O)c1cccc(OCc2cc(C(=O)N(C)[C@@H](C)c3ccccn3)no2)c1,"enzyme activity, inhibitor","human, liver microsomes",,IC50,27 µM
CC(C)(C)OC(=O)N[C@H](CSCCC(=O)NCc1cccnc1)Cc1c[nH]c2ccccc12,thermal stability,,,ΔTm,0.2 °C
CCOC(=O)C1CCN(C(=O)c2ccc(N(CC)Cc3cnc4nc(N)nc(N)c4n3)cc2)CC1,"enzyme activity, inhibitor, luciferase",,10 µM,inhibition,-13.6%
CC(C)(C)OC(=O)N[C@H](CSCCC(=O)NCc1cccnc1)CC1CCCCC1,thermal stability,,,ΔTm,-2 °C
COC(=O)C1CCN(C(=O)Cc2ccc(NCc3cnc4nc(N)nc(N)c4n3)cc2)CC1,"enzyme activity, inhibitor, luciferase",,10 µM,inhibition,-1.83%
O=C(N[C@H](Cc1c[nH]c2ccccc12)C(=O)Nc1ccncc1)c1ccc(-c2cc(F)ccc2F)cc1F,"enzyme activity, inhibitor","human, liver microsomes",1 µM,inhibition,74%
CCc1cc(/C(C)=N/OCc2ccc(C3CCCCC3)c(C(F)(F)F)c2)ccc1CN1CC(C(=O)O)C1,"enzyme activity, inhibitor","human, liver microsomes","200 µM, 20 min, testosterone probe",inhibition,72.7%
COC(=O)C1CCN(C(=O)c2ccc(N(CCO)Cc3cnc4nc(N)nc(N)c4n3)cc2)CC1,"enzyme activity, inhibitor, luciferase",,10 µM,inhibition,-27.6%
